Results reported in article PMC5595133 (Theranostics, 2017).

What was measured:
B16 cells = assay: Cell cycle assay by flow cytometry; type: cell-based, mouse; settings: 50 nM (calculated by free DM1), 12 h
MCF-7 cells = assay: Cell cycle assay by flow cytometry; type: cell-based, human; settings: 50 nM (calculated by free DM1), 12 h
HUVEC cells = assay: Cell cycle assay by flow cytometry; type: cell-based, human; settings: 50 nM (calculated by free DM1), 12 h
[1] = In vivo safety examination; set-up: species or system C57BL/6 mice
Outline: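 This used the B16 s.c. model in C57BL/6 mice with tail-vein dosing in saline. Body weight was recorded every other day. On day 25 after implantation, 500 μL of blood was taken without heparin and centrifuged (4000 rpm, 5 min); ALT and AST were measured in serum. 20 μL of peripheral blood went for WBC, RBC and platelet counts by autoanalyzer. Heart, liver, spleen, kidney and lung were formalin-fixed, paraffin-embedded, cut at 5 μm and H&E-stained for light microscopy.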

SMILES: COc1cc2cc(c1Cl)N(C)C(=O)C[C@H](OC(=O)[C@H](C)N(C)C(=O)CCS)[C@]1(C)O[C@H]1[C@H](C)[C@@H]1C[C@@](O)(NC(=O)O1)[C@H](OC)/C=C/C=C(\C)C2 [DM1, Maytansinoid DM1]
- percentage of cells in G2/M phase (B16 cells): 58.26%
- percentage of cells in G2/M phase (MCF-7 cells): 57.18%
- percentage of cells in G2/M phase (HUVEC cells): 42.23%
- body weight change versus saline ([1]; B16 tumor-bearing C57BL/6 mice, 400 μg/kg DM1 i.v. every other day x5, n=6): significant body weight loss
- H&E histology of major organs (heart, liver, spleen, lung, kidney) ([1]; end of test, 200×): severer organic damages
- count of white blood cells (WBC) ([1]; peripheral blood at the end of test, n=6, compared with the normal value): decreased the count
- liver function, circulating ALT and AST ([1]; serum on day 25, n=6): obvious hepatic cytolysis
